Source: ChEMBL document CHEMBL1129293 (J Med Chem, 1996)

Experiments:
[1] = target: D(1A) dopamine receptor (Rattus norvegicus) (UniProt P18901); assay: Affinity towards Dopamine receptor D1 was evaluated in rat striatal membrane using [3H]SCH-23,390 as radioligand; assay type: cell membranes; details: Striatum
Method in brief: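 Male Sprague-Dawley rats, 200–400 g; striatum dissected from coronal slices, used fresh or held at -70 °C. Membranes homogenized and twice centrifuged at 27000g in ice-cold 50 mM HEPES, 4.0 mM MgCl2, pH 7.4, final ca. 2.0 mg wet weight/mL. Incubation with [3H]SCH23390 at 37 °C for 15 min; bound radioactivity by liquid scintillation; protein by Lowry.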

[2] = species on record: Rattus norvegicus; assay: Evaluated for the maximum stimulation of adenylate cyclase in rat striatal tissue with respect to the maximum stimulation caused by dopamine; assay type: functional, Striatum
[3] = target: D(2) dopamine receptor (Rattus norvegicus) (UniProt P61169); assay: Affinity towards Dopamine receptor D2 was evaluated in rat striatal membrane using [3H]spiperone as radioligand; assay type: cell membranes; details: Striatum
[4] = target: D(1A) dopamine receptor (Rattus norvegicus, UniProt P18901); assay: Effective concentration was determined for the adenylate cyclase activity in rat striatal tissue as a measure of Dopamine receptor D1 functional activity; assay type: tissue-based, Striatum
Sequence of D(1A) dopamine receptor (P18901 whole entry): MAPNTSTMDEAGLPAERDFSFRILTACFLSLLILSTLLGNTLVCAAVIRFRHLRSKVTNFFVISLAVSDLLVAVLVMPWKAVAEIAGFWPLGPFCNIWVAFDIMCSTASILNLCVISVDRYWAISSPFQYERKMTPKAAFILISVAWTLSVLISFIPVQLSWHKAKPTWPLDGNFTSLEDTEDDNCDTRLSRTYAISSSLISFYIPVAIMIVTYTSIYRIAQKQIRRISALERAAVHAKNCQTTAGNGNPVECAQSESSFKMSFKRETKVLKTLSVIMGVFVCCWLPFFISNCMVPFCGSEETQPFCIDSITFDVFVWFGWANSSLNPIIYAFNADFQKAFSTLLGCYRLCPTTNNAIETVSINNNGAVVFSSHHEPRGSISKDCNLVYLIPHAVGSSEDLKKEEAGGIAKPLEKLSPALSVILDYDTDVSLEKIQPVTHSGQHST

Sequence of D(2) dopamine receptor (Rattus norvegicus) (P61169 whole entry): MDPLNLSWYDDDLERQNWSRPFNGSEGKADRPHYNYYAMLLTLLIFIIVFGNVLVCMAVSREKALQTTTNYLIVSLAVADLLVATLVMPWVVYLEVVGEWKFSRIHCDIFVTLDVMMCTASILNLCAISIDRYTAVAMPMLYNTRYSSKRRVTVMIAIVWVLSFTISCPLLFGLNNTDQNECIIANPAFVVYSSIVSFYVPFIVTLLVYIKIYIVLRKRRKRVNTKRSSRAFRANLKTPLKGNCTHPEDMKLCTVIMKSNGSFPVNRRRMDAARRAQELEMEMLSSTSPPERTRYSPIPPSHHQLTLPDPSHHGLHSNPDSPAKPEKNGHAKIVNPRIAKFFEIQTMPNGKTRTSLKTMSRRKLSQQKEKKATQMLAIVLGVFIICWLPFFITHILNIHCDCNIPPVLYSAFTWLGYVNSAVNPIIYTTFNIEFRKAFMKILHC
Sequence of D(1A) dopamine receptor (Rattus norvegicus) (P18901 whole entry): as the sequence (P18901 whole entry) above

| SMILES | K0.5 [1] [nM] | Stimulation [2] [%] | K0.5 [3] [nM] | EC50 [4] [µM] |
| --- | --- | --- | --- | --- |
| NCCc1ccc(O)c(O)c1 [DOPAMINE] | 267 | 100 |  |  |
| CCCN1Cc2ccccc2[C@@H]2c3cc(O)c(O)cc3CC[C@H]21 | 326 | 36 | 27 | > 10 |
| Oc1ccc2c(c1O)CCC(NCc1ccccc1)C2 (configuration not stated) | > 1000 | 38 | > 1000 | > 1 |
| C=CCN1CCc2c(cc(O)c(O)c2Cl)[C@@H](c2ccccc2)C1 | 4 | 94 | 73 |  |
| NC[C@@H]1O[C@H](c2ccccc2)Cc2c1ccc(O)c2O | 0.9 | 96 | 41 |  |
| CN1Cc2ccccc2[C@@H]2c3ccc(O)c(O)c3CC[C@H]21 | 477 | 22 | 61 | > 10 |
| NC[C@@H]1O[C@H](C23CC4CC(CC(C4)C2)C3)Cc2c1ccc(O)c2O |  | 92 |  |  |
| C=CCN1Cc2ccccc2[C@@H]2c3cc(O)c(O)cc3CC[C@H]21 | 328 | 32 | 182 | > 10 |
| CCCN1CCC[C@@H]2Cc3n[nH]cc3C[C@H]21 | > 10000 |  | 49 |  |
| Oc1cc2c(cc1O)[C@@H]1c3ccccc3CN[C@@H]1CC2 (relative stereo) | > 1000 | 17 | > 1000 |  |
| Oc1cc2c(cc1O)[C@H]1c3ccccc3CN[C@@H]1CC2 [DIHYDREXIDINE] | 2.3 | 120 | 43.8 |  |
| Oc1cc2c(cc1O)CC(NCc1ccccc1)CC2 (configuration not stated) | > 1000 | 25 | 335 | > 10 |
| CN1CCc2cc(Cl)c(O)cc2[C@@H](c2ccccc2)C1 |  |  | 600 |  |
| Oc1ccc([C@@H]2CNCc3sccc32)cc1O | 61 | 120 | 142 | 0.7 |
